These results are taken from paper PMC5320539 (ACS Chemical Biology, 2016).

Entries after “also recorded” stand apart in the source; their conditions may differ. Read-outs that look alike come from different tables or passages of the source. Positions of bridges follow the written chain, without caps; N, C: chain ends. Non-standard residues stand in square brackets, D forms with d. Residues, ends and D or L forms follow the SMILES beside them. No end group written: not given here. *: point of attachment. S5 = C=CCCC[C@](C)(N)C(=O)O; code λ = not defined here; Dap = NC[C@H](N)C(=O)O; ClAc = O=C(CCl)*

The chains are these.
B2: hBfl-1ΔTm(1–149) (domain or fragment)
chain: MTDCEFGYIYRLAQDYLQCVLQIPQPGSGPSKTSRVLQNVAFSVQKEVEKNLKSCLDNVNVVSVDTARTLFNQVMEKEFEDGIINWGRIVTIFAFEGILIKKLLRQQIAPDVDTYKEISYFVAEFIMNNTGEWIRQNGGWENGFVKKFE

Assay [1] has as its target T1, hBfl-1 (Homo sapiens, UniProt Q16548).
T1 sequence (Q16548 with tags, fused parts or gaps): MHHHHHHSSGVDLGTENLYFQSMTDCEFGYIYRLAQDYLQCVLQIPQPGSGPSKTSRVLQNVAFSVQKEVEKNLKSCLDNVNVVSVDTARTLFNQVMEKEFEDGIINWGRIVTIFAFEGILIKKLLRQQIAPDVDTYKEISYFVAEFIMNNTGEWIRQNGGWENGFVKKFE
As to the kind of experiment: DELFIA displacement of biotinylated BID BH3 peptide from hBfl-1. The class given is binding. The settings on record: hBfl-1 versus hMcl-1.

Assay [2] has as its target T1, hBfl-1. As to the kind of experiment: Covalent adduct formation by SDS gel electrophoresis. The format is binding. Particulars: hBfl-1 10 μM, equimolar peptide, 15 min to 2 h. In outline: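 Synthetic peptide and human Bcl-2 family protein were incubated together at equimolar 10 μM. hBfl-1 (10 μM) was sampled with or without peptide at 15 min, 30 min, 1 h and 2 h. Samples were resolved by SDS-PAGE and stained with Coomassie.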

The target in assay [3] is Bcl-xL ΔTM (Bcl-xL deletion mutant lacking the transmembrane domain) (human). Description: DELFIA displacement assay.
For assay [4], the target named is Recombinant hBcl-2 protein (human). As to the kind of experiment: DELFIA displacement assay.
In assay [5] the target is T1, hBfl-1. Description: Isothermal titration calorimetry against hBfl-1. The format is binding. The settings on record: VP-ITC, reverse fashion (protein titrated into compound), 25 °C, PBS + 10% DMSO.
Assay [6] has as its system primary CLL cells. The format is cell-based, human. The settings on record: primary CLL cells alone or cocultured with stroma-NK-tert cells, 48 h. In outline: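 Primary CLL cells were taken as PBMC from heparinized patient blood by Ficoll density gradient, using samples >95% CD5+/CD19+. They were cultured in RPMI with 10% heat-inactivated FBS at 3 × 10^5 cells/well, 37 °C, 5% CO2, alone or on bone-marrow NK-tert stroma ([…]), with test compound for 48 h. Cells were gated CD19/CD5 (4 °C, 30 min), stained with DiOC6 (30 min, 37 °C), and analysed by flow cytometry as % SIA.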

The target in assay [7] is 130E7 (covalent hBIM derived BH3 peptide, Ac-λ…-NH2) (human). As to the kind of experiment: ITC.
The target in assay [8] is B2. As to the kind of experiment: DELFIA displacement assay.
In assay [9] the target is hMcl-1 (172–323) (human, UniProt Q07820 172-323). As to the kind of experiment: DELFIA displacement assay.
For assay [10], the target named is B2. Description: ITC.
Assay [11] has as its target Bcl-xL ΔTM (Bcl-xL deletion mutant lacking the transmembrane domain) (human). Description: DELFIA displacement assay. This is another data set of the same source.
Assay [12] addresses Recombinant hBcl-2 protein (human). As to the kind of experiment: DELFIA displacement assay. The source holds these as a separate data set.
Assay [13] concerns the target T2, hBfl-1ΔTm(1–149) (human).
T2 chain: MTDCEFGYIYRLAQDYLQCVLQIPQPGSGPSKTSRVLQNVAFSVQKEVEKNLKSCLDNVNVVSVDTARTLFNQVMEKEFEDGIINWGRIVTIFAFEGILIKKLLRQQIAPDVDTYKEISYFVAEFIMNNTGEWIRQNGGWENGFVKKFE
As to the kind of experiment: DELFIA displacement assay.

For assay [14], the target named is T3, hMcl-1 (172–323) (human), Q07820.
T3 chain: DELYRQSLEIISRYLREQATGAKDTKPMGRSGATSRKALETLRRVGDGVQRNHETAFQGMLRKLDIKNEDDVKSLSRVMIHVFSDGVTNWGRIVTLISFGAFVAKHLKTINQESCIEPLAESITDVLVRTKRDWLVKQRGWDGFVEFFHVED
Description: DELFIA displacement assay.

Assay [15] has as its target T4, biotin-BID (Biotin-lc-EDIIRNIARHLAQVGDSMDR-NH2) (N-terminal biotin-lc (aminohexanoic acid); C-terminal amide).
T4 peptide: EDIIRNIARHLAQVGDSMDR
Description: DELFIA displacement assay.

For Ac-CATQLRRFGDKLNFRQKLLN-NH2 [hNOXA], the “increased affinity for hBfl-1 over hMcl-1” value in assay [1] is listed as “over 2 orders of magnitude”. In assay [2], the “covalent complex with hBfl-1 (SDS-PAGE, Coomassie)” value is “formed a covalent complex”.
On to NOXA B (Ac-…-NH2) (peptide), for which the IC50 in assay [3] and in assay [4] was greater than 1000 nM in each case.
Turning to `CC[C@H](C)[C@H](NC(=O)[C@H](CNC(=O)CCl)NC(C)=O)C(=O)N[C@@H](C)C(=O)N[C@@H](CCC(N)=O)C(=O)N[C@@H](CCC(=O)O)C(=O)N[C@@H](CC(C)C)C(=O)N[C@@H](CCCNC(=N)N)C(=O)N[C@@]1(C)CCC/C=C\CCC[C@@](C)(C(=O)N[C@@H](Cc2ccccc2)C(=O)N[C@@H](CC(N)=O)C(=O)N[C@@H](C)C(=O)N[C@@H](Cc2ccc(O)cc2)C(=O)N[C@@H](Cc2ccc(O)cc2)C(=O)N[C@@H](C)C(=O)N[C@@H](CCCNC(=N)N)C(=O)N[C@@H](CCCNC(=N)N)C(N)=O)NC(=O)[C@H](CC(=O)O)NC(=O)CNC(=O)[C@H]([C@@H](C)CC)NC1=O` [130D11] (Ac-[Dap](ClAc)IAQELR[S5]IGD[S5]FNAYYARR-NH2; staple (Z) 8-12), in assay [5], the “ITC KD hBfl-1” value is “not detected; also recorded: no significant binding”.
Consider `COc1cc([C@@H]2c3cc4c(cc3[C@@H](O[C@@H]3O[C@@H]5CO[C@@H](C)O[C@H]5[C@H](O)[C@H]3O)[C@H]3COC(=O)[C@H]23)OCO4)cc(OC)c1O` [etoposide], for which, in [6], the “single agent activity (% SIA), in words” value is listed as “limited activity”.
As to NOXA A (Ac-…-NH2) (peptide), the IC50 in [3] and in assay [4] was greater than 1000 nM throughout.
Regarding `Nc1nc(F)nc2c1ncn2[C@@H]1O[C@H](CO)[C@@H](O)[C@@H]1O` [fludarabine], in assay [6], the “single agent activity (% SIA), in words” value is “limited activity”.

B1: hMcl-1 (172-323), Q07820 172-323 (domain or fragment)
chain: DELYRQSLEIISRYLREQATGAKDTKPMGRSGATSRKALETLRRVGDGVQRNHETAFQGMLRKLDIKNEDDVKSLSRVMIHVFSDGVTNWGRIVTLISFGAFVAKHLKTINQESCIEPLAESITDVLVRTKRDWLVKQRGWDGFVEFFHVED
Turning to B1, in assay [7], the Kd is 2 nM.
As to Ac-AELPPEFAAQLRKIGDKVYC-NH2 [NOXA A (Ac-AELPPEFAAQLRKIGDKVYC-NH2)], in assay [8], the IC50 is greater than 1000 nM.
Same read-out and setting: with Ac-PADLKDECAQLRRIGDKVNL-NH2 [NOXA B (Ac-PADLKDECAQLRRIGDKVNL-NH2)] the figure was 431 nM.
In the case of Ac-CATQLRRFGDKLNFRQKLLN-NH2 [hNOXA (Ac-CATQLRRFGDKLNFRQKLLN-NH2)], the IC50 in [8] is 7.5 nM; in assay [9] it was 228 nM.
For Ac-CATQLRRFGDKLNFRQKLLNLISKLFC-NH2 (also: cyclic (cyc_), mode of cyclisation not given here) [cyc_hNOXA (Ac-CATQLRRFGDKLNFRQKLLNLISKLFC-NH2)], in that order: 86 nM and 344 nM.
Consider Ac-CATQLRRFGDKLNFRQKLLN-NH2 [hNOXA (Ac-…-NH2)], for which the IC50 in assay [3] and in [4] was greater than 1000 nM in each case.
As for Ac-CATQLRRFGDKLN-NH2 [hNOXAs (Ac-CATQLRRFGDKLN-NH2)], the values for the IC50 in assay [8] and in assay [9] were 15 nM and greater than 1000 nM, respectively.
As for Ac-AATQLRRFGDKLN-NH2 [C1A_hNOXAs (Ac-AATQLRRFGDKLN-NH2)], the IC50 in [8] and in assay [9] was greater than 1000 nM throughout.
As to Ac-CATQLRRFGDKLN-NH2 [hNOXAs (Ac-…-NH2)], the IC50 in assay [3] and in [4] was greater than 1000 nM in each case.
[Dap](ClAc)IAQELRRIGDEFNAYYARR [130E7] had a Kd in assay [10] of 2.6 nM.
Same read-out and setting: the figure for PRRPRRPRRPRRPRR[Dap](ClAc)IAQELRRIGDEFNAYYARR [130G4] is 23 nM.
With Ac-[code λ]ATQLRRFGDKLNFRQKLLN-NH2 (reading uncertain) [λ_hNOXA (Ac-λ…-NH2)], the IC50 in [11] is greater than 1000 nM; in assay [12], greater than 1000 nM; in [13], 287 nM; in assay [14], 233 nM.
With B2, the binding result in assay [15] was “binds”.
In the case of Ac-[code h]ATQLRRFGDKLNFRQKLLN-NH2 [homo_hNOXA (Ac-h…-NH2)], the IC50 in assay [11] is greater than 1000 nM; in assay [12], greater than 1000 nM; in assay [13], 83 nM; in [14], 266 nM.
